An excerpt weighted towards active compounds, which were near 1.5% of everything screened.
CCR6 antag – CCR6 receptor antagonists, primary screen, cell-based, CHO-K1, luminescence, beta-arrestin, uHTS; C-C chemokine receptor type 6 (Homo sapiens), P51684; CHO-K1 CCR6 PathHunter beta-arrestin, CCL20-stimulated; inhibition, % at 20 µM; 0.49% of 340,000 active; AID 493098, 2011;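 active = compounds whose inhibition of the agonist-driven luminescence signal at 20 µM reaches about 50%, limit read from the data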;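 also: cells stimulated with CCL20 at 14 nM final; plate controls were DMSO with CCL20 for no effect and DMSO without agonist for full effect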
APJ antag – antagonists of human apelin receptor APJ, primary screen, CHO-K1 cells, beta-arrestin complementation, luminescence; inhibition, % at 20 µM; 0.32% of 330,000 active; AID 2521, 2010;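 active = inhibition above about 40% at 20 µM, limit read from the data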;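 also: cells challenged with 10 nM apelin-13 agonist together with compound; plate controls were apelin-13 plus DMSO wells for no effect and DMSO wells lacking apelin-13 for full effect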
Target sequence (P35414 whole entry, looked up): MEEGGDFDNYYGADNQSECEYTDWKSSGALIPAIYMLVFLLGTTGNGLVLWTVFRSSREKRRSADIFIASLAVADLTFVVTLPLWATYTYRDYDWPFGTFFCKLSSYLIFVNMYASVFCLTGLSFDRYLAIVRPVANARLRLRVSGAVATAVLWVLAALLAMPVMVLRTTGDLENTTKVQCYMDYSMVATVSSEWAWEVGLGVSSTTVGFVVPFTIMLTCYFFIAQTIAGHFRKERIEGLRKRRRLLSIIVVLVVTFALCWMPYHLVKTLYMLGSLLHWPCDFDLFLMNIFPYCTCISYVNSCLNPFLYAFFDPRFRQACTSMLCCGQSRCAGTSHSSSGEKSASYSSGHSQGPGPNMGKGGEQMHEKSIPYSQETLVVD
EBI2 block – EBI2 receptor antagonists, beta-arrestin recruitment, primary screen, cell-based, luminescence, 7a,25-OHC stimulation, uHTS; G-protein coupled receptor 183 (Homo sapiens), P32249; 7a,25-OHC stimulated; 0.81% of 360,000 active; inhibition, % at 5 µM; in the data active = inhibition above about 38%;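 also: enzyme fragment complementation signal reports receptor beta-arrestin coupling in cells; 0% = agonist plus DMSO wells and 100% = wells without agonist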
APJ agonist – agonists of human apelin receptor APJ, primary screen, CHO-K1 cells, PathHunter beta-arrestin, luminescence; 0.11% of 330,000 active; 0% DMSO wells, 100% apelin; P35414; AID 2520, 2010; activation, % at 20 µM;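 active = activation more than six SD over the plate average, tested at 20 µM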;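 also: 0% = DMSO alone and 100% = apelin-13 at 10 nM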
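Assay system: CHO-K1 cells stably expressing ProLink-tagged human APJ and arrestin–beta-gal acceptor. Compound dosing: 20 µM single point, 1% DMSO. Times: 16-18 h seeding, 90 min dark compound exposure, 60 min detection. Detection: beta-gal luminescence. Evaluation: APJ–arrestin association signal. Controls: negative DMSO alone, positive Apelin-13 at 10 nM.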
CXCR6 inh – CXCR6 receptor inhibitors, primary screen, cell-based, beta-arrestin, luminescence, CHO-K1 PathHunter, 1536-well. C-X-C chemokine receptor type 6 (Homo sapiens), O00574. inhibition, % at 20 µM. 0.36% of 360,000 active; in the data active = inhibition above about 34%, passing the limit was not always enough;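 also: antagonist mode with CXCL16 agonist at 10 nM final; 0% = 10 nM CXCL16 with DMSO and 100% = unstimulated wells without agonist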
EBI2 conf – EBI2 antagonist hit retest, beta-arrestin, confirmation, cell-based, single concentration, luminescence, 7a,25-OHC stimulation. 29% of 2,400 active. shares compounds with EBI2 block. AID 651997, 2013. 7a,25-OHC antagonism. inhibition, % at 5 µM;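 active = inhibition of at least 50%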
EBI2 ag – EBI2 agonist activity of antagonist hits, confirmation, counter-screen for EBI2 antagonist project, cell-based, single concentration, agonist mode, luminescence | shares compounds with EBI2 block | EBI2-expressing cells, 60 min; 0% vehicle, 100% 7α,25-dihydroxycholesterol control | activation, % at 5 µM | 2,400 tested, under 10 active | AID 652000, 2013;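 active = activation of at least 50%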
bGal cs – E. coli beta-galactosidase enzyme inhibition, confirmation, counter-screen for EBI2 antagonist project, biochemical, luminescence, single concentration; shares compounds with EBI2 block; purified beta-galactosidase, luminescent Galacton Star, 15 min; inhibition, % at 5 µM; 1% of 2,400 active;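 active = replicate-average signal at least 3 plate SD below neutral wells, shown as high inhibition, flagging enzyme-inhibiting false positives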;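 also: 0% = DMSO wells with enzyme and 100% = wells lacking enzyme; higher means stronger loss of beta-gal luminescence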
* marks the source's active call; other numbers are inactive results; . = not tested or not shown.

SMILES	CCR6 antag	APJ antag	EBI2 block	APJ agonist	CXCR6 inh	EBI2 conf	EBI2 ag	bGal cs
O=C(CNC(=O)c1ccc(S(=O)(=O)N2CCCC2)cc1)N/N=C/c1ccc(Cl)cc1Cl	11	-4	75*	-3	-8	48	1	2
O=c1n(Cc2ccccc2)c2cc(Cl)cnc2n1Cc1ccccc1	19	29	71*	-3	8	50*	0	6
COC(=O)[C@@H]1C[C@@]2(O)[C@@H](O)[C@@H](O)[C@@H](O)C[C@H]2N1Cc1ccc(Cl)cc1	-7	1	-15	-7	-2	.	.	.
O=C(/C=C/c1cccc(Cl)c1)N1CCC(Cc2ccccc2)CC1	20	-2	70*	-2	-6	51*	0	-21
COc1ccccc1N1C(=O)CC(Sc2nccc(C)n2)C1=O (stereo unspecified)	1	10	-13	-3	-4	.	.	.
O=C(COc1ccc2ccccc2c1)N1CCN(c2ccccc2O)CC1	-14	-2	71*	-3	-8	62*	0	-8
COc1ccc(NC2=CC(=O)CC(c3ccccc3)C2)cc1 (stereo unspecified)	5	-17	52*	-6	12	31	2	13
S=C(NCCc1ccccc1)N1CCN(C(c2ccccc2)c2ccccc2)CC1	1	-6	54*	-2	11	24	1	3
COc1ccc(Cn2nnnc2C(c2ccccc2Cl)N2CCC(C(N)=O)CC2)cc1 (stereo unspecified)	9	6	7	-1	-3	.	.	.
Cc1cc(NC(=O)c2ccc([N+](=O)[O-])cc2Cl)ccc1NC(=O)c1ccco1	4	-34	-19	.	-12	.	.	.
CCC(c1nnnn1-c1c(C)cccc1C)N1CCN(C/C=C/c2ccccc2)CC1 (stereo unspecified)	.	.	58*	.	10	28	0	1
CCN(CC)C(=O)CSC1=C(C#N)C(c2cccs2)C=C(C)N1 (stereo unspecified)	-1	6	7	1	2	.	.	.
CC(/C=N/n1c(-c2ccc(Cl)cc2)n[nH]c1=S)=C\c1ccco1	17	-12	-8	-2	13	.	.	.
COC(=O)c1ccncc1C(=O)Nc1ccc(Oc2ncc(C(F)(F)F)cc2Cl)cc1	-12	9	-11	0	-3	.	.	.
CN(C)C(=O)C#Cc1ccccc1	8	12	-9	-2	-2	.	.	.
O=C1CC2(CCCCC2)Oc2ccc(Cl)cc21	16	33	-10	-3	3	.	.	.
COC(=O)C1CC2=C(CCCC2=O)N(Cc2ccccc2)C1=O (stereo unspecified)	0	.	-2	.	-8	.	.	.
CCOC(=O)N1CCN(C(=O)c2cc(-c3ccc(F)cc3)[nH]c2C)CC1	2	-1	89*	-2	3	86*	-1	-12
COc1cc(/C=N/Nc2ccc([N+](=O)[O-])cc2S(=O)(=O)N2CCOCC2)cc(OC)c1OC	17	23	17	-4	34	.	.	.
CSCCC(c1nnnn1-c1c(C)cccc1C)N1CCN(C/C=C/c2ccccc2)CC1 (stereo unspecified)	.	.	53*	.	11	8	-1	-13
CCOC(=O)c1nnn(-c2nonc2N)c1CN1CCCC1	-2	5	1	-2	-3	.	.	.
Cc1ccc(S(=O)(=O)NC(=O)C2(C)CCN2C(=O)CC2CCCC2)nc1 (stereo unspecified)	.	.	-5	.	-6	.	.	.
CCCCOC(=O)CSc1nc(N)c(C#N)c(-c2ccc(OCC)cc2)c1C#N	8	3	21	0	8	.	.	.
CCCCNC(=O)c1ccc2nc(CC)c(N(C)Cc3ccc(OC)cc3)n2c1	.	.	10	.	0	.	.	.
COc1ccc(C2=CC(=O)C[C@H](c3ccc(OC)cc3)C2)cc1	-3	1	54*	-5	0	44	-1	-9
SMILES	CCR6 antag	APJ antag	EBI2 block	APJ agonist	CXCR6 inh	EBI2 conf	EBI2 ag	bGal cs
Cc1cc(C)c(S(=O)(=O)N2CCN(C(=O)c3ccc(-n4nc(C)c(Cl)c4C)cc3)CC2)c(C)c1	4	.	94*	.	3	68*	0	-11
CCOC(=O)C1(Cc2cccc(OC)c2)CCCN(Cc2cnn(C)c2)C1 (stereo unspecified)	18	2	0	0	5	.	.	.
NC(=O)OCC(O)COc1ccc(Cl)cc1 (stereo unspecified)	14	-5	4	10	-1	.	.	.
CC(C)(C)S(=O)N1Cc2cc(C(=O)NCc3ccc4c(c3)OCO4)nc(-c3cccc(-c4ccccc4)c3)c2[C@@H]1CCO (stereo partly specified)	.	.	46*	.	4	23	-1	6
Cc1ccc2c(c1)cc(C(=O)N1CCN(c3ccccn3)CC1)n2C	9	9	47*	-3	14	34	-2	-9
Cc1ccc(-n2ncc3c(SCC(N)=O)ncnc32)cc1C	6	5	-3	0	-8	.	.	.
CCN(C(=O)c1cc2cc3ccc(C)cc3nc2o1)c1ccc(OC)cc1	28	3	42*	-4	27	51*	1	4
CC1(C)C(c2ccccc2)=NC(c2ccccc2)N1O (stereo unspecified)	40	8	-1	-3	14	.	.	.
O=C(c1[nH]c(C(F)(F)F)nc1-c1ccccc1)N1CCN(c2ncc(C(F)(F)F)cc2Cl)CC1	.	.	-4	.	4	.	.	.
COc1ccc(-c2cc(C3CCN(Cc4ccc([N+](=O)[O-])cc4)CC3)[nH]n2)cc1	9	-32	33	-3	-8	.	.	.
C=CCC1(CC=C)CCCN1C(=O)C1CCC(=O)N(CCc2ccccc2)C1 (stereo unspecified)	10	17	46*	14	-2	36	-1	-17
NC(=O)C1CCN(C(=O)c2cc3ccccc3cc2O)CC1	-7	-62	-2	14	-15	.	.	.
COc1ccc(CC(=O)Nc2cccc(-c3nnc(-c4ccccc4)o3)c2)cc1OC	0	.	-32	.	-11	.	.	.
N#Cc1cc(-c2ccc(Cl)cc2)cn(Cc2c(Cl)cccc2Cl)c1=O	6	14	45*	-3	-4	19	1	9

High-throughput results: PubChem, Sanford-Burnham Center for Chemical Genomics
